# Test results as given in ChEMBL document CHEMBL4038313, “Expanding the Antiviral Spectrum of 3-Fluoro-2-(phosphonomethoxy)propyl Acyclic Nucleoside Phosphonates: Diamyl Aspartate Amidate Prodrugs” (J Med Chem, 2017).
# Tests used:
# [1] = test system: Human immunodeficiency virus 1; test: Antiviral activity against CXCR4-tropic HIV-1 NL4-3 infected in human TZM-bl cells assessed as inhibition of virus-induced cytopathic effect preincubated with cells for 30 mins followed by viral infection measured after 48 hrs in presence of p-24 HIV-1 Ag by luciferase reporter gene assay; assay type: functional, cell-based; conditions: Human immunodeficiency virus 1, NL4-3, TZM-bl
# How it was run: (§1)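 TZM-bl cells, 1 × 10^4 per well in DMEM with 10% FBS and 10 mM […], incubated 30 min at 37 °C with compound. Then HIV-1 NL4.3 (X4) or BaL (R5) added at 100 pg p24 Ag per well. After 48 h, cells lysed with luciferase substrate. Tat-induced luminescence read after 10 min dark incubation as a measure of replication.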
# [2] = test system: Human immunodeficiency virus 1; test: Antiviral activity against CCR5 tropic HIV1 BaL infected in human TZM-bl cells assessed as inhibition of virus-induced cytopathic effect preincubated with cells for 30 mins followed by viral infection measured after 48 hrs in presence of p-24 HIV-1 Ag by luciferase reporter gene assay; assay type: functional, cell-based; conditions: Human immunodeficiency virus 1, BaL; how it was run: as §1
# [3] = Cytotoxicity against human TZM-bl cells assessed as cell viability by tetrazolium dye assay; assay type: cell-based
# [4] = Selectivity index, ratio of CC50 for human TZM-bl cells to EC50 for CXCR4-tropic HIV-1 NL4-3 infected in human TZM-bl cells; assay type: toxicity, cell-based; conditions: read-out: Ratio CC50/EC50
# [5] = Selectivity index, ratio of CC50 for human TZM-bl cells to EC50 for CCR5 tropic HIV1 BaL infected in human TZM-bl cells; assay type: toxicity, cell-based; conditions: read-out: Ratio CC50/EC50
# Hepatitis B virus = test: Antiviral activity against HBV ayw1 infected in human HepG2(2.2.15) cells assessed as reduction in viral replication by measuring extracellular viral DNA copy number after 6 days by real-time qPCR method; assay type: functional, cell-based; conditions: ayw1, HepG2 2.2.15, 144 h
# How it was run: (§2)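 HepG2.2.15 cells (two copies of HBV ayw1 genome), 1.5 × 10^4/well in DMEM with 2% FBS and 380 μg/mL G418. After 16–24 h, compound added in triplicate, medium with compound renewed at day 3. Supernatant collected at day 6, Pronase-treated, and extracellular HBV DNA measured by TaqMan qPCR (precore/core) against an HBV DNA standard curve. EC50/EC90 derived; CC50 by MTS uptake.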
# [6] = Cytotoxicity against human HepG2.2.15 cells assessed as cell viability by tetrazolium dye uptake assay; assay type: cell-based, HepG2 2.2.15
# How it was run: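 HepG2.2.15 cells (two integrated copies of HBV ayw1 genome) were seeded at 1.5 × 10^4 cells/well in DMEM with 2% FBS, 380 μg/mL G418, glutamine, antibiotics and nonessential amino acids. After 16−24 h, medium with various compound concentrations was added in triplicate and renewed on day 3. After 6 days of treatment, viability was read by MTS uptake and CC50 was calculated.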
# [7] = Selectivity index, ratio of CC50 for HepG2.2.15 cells to EC50 for HBV ayw1 infected in human HepG2(2.2.15) cells assessed as reduction in viral replication by measuring extracellular viral DNA copy; how it was run: as §2
# Human betaherpesvirus 5 [8] = test: Antiviral activity against Human cytomegalovirus AD169 infected in HEL cells assessed as inhibition of virus-induced cytopathic effect; assay type: functional, cell-based; conditions: Human betaherpesvirus 5, AD169, HEL
# How it was run: (§3)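 HEL fibroblast monolayers inoculated with 100 CCID50 HCMV (AD-169, Davis) or 20 PFU VZV (TK+ Oka, TK− 07-1). Adsorbed 1–2 h, inoculum removed, then incubated with compound dilutions. HCMV cytopathicity or VZV plaques scored once untreated infected controls reached completion. EC50 is 50% reduction. SI is CC50/EC50, and the potency ratio is the ratio of EC50s.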
# Human betaherpesvirus 5 [9] = test: Antiviral activity against HCMV Davis strain infected in HEL cells assessed as inhibition of virus-induced cytopathic effect; assay type: functional, cell-based; conditions: Human betaherpesvirus 5, Davis; how it was run: as §3
# Human alphaherpesvirus 3 [10] = test: Antiviral activity against thymidine kinase expressing Varicella-Zoster virus Oka strain assessed as inhibition of plaque formation; assay type: functional; conditions: Human alphaherpesvirus 3, strain Oka vaccine; how it was run: as §3
# Human alphaherpesvirus 3 [11] = test: Antiviral activity against thymidine kinase deficient Varicella-Zoster virus 07-1 infected in HEL cells assessed as inhibition of plaque formation; assay type: functional, cell-based; conditions: Human alphaherpesvirus 3, 07-1, HEL; how it was run: as §3
# [12] = Cytotoxic activity against HEL cells assessed as alteration of cell morphology after 3 days by microscopic method; assay type: cell-based; conditions: human
# How it was run: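 HEL cells with compound; MCC is the lowest concentration giving microscopically detectable alteration of cell morphology.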
# [13] = test system: Human immunodeficiency virus 1; test: (§4) Antiviral activity against CXCR4-tropic HIV-1 NL4-3 infected in human PHA-stimulated PBMC assessed as inhibition of viral replication by measuring reduction in p24 antigen production preincubated with cells for 30 mins followed by viral infection measured on day 10 post infection in presence of IL-2 by ELISA; assay type: functional; conditions: Human immunodeficiency virus 1, NL4-3
# How it was run: (§5)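 PBMCs stimulated with 2 μg/mL PHA for 3 days at 37 °C, then 5 × 10^5 cells/ml preincubated 30 min at 37 °C with serial compound dilutions plus 2 ng/mL IL-2. Infected with 1500 pg/well HIV-1 BaL or 500 pg/well other isolates. IL-2 re-added on days 3 and 6. Supernatant p24 Ag measured by ELISA at day 10. EC50 is 50% inhibition of replication.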
# [14] = test system: Human immunodeficiency virus 1; test: as §4, with “CCR5 tropic HIV1 BaL” for “CXCR4-tropic HIV-1 NL4-3”; assay type: functional; conditions: Human immunodeficiency virus 1, BaL; how it was run: as §5
# [15] = Cytotoxicity against human PHA-stimulated PBMC assessed as cell viability by tetrazolium dye assay; assay type: cell-based
# [16] = Selectivity index, ratio of CC50 for human PHA-stimulated PBMC to IC50 for CXCR4-tropic HIV-1 NL4-3 infected in human PHA-stimulated PBMC
# [17] = Selectivity index, ratio of CC50 for human PHA-stimulated PBMCs to IC50 for CCR5 tropic HIV1 BaL infected in human PHA-stimulated PBMC
# [18] = Cytotoxic activity against HEL cells assessed as reduction in cell proliferation after 3 days by coulter counting method; assay type: cell-based; conditions: human
# How it was run: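 HEL cells seeded at 5 × 10^3/well, grown 24 h, then given compound for 3 days at 37 °C. Cell number counted by Coulter counter. CC50 is 50% reduction of proliferation relative to untreated controls, read from graphic plots.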
SMILES,EC50 [1],EC50 [2],CC50 [3],selectivity ratio [4],selectivity ratio [5],EC50 (Hepatitis B virus),EC90 (Hepatitis B virus),CC50 [6],Ratio CC50/EC50 [7],EC50 (Human betaherpesvirus 5 [8]),EC50 (Human betaherpesvirus 5 [9]),EC50 (Human alphaherpesvirus 3 [10]),EC50 (Human alphaherpesvirus 3 [11]),MCC at 72 h [12],IC50 [13],IC50 [14],CC50 [15],Ratio CC50/IC50 [16],Ratio CC50/IC50 [17],CC50 at 72 h [18]
Cc1cn(C[C@@H](CF)OCP(=O)(O)O)c(=O)[nH]c1=O,56.8 µM,> 100 µM,> 100 µM,> 2,1,> 100 µM,> 100 µM,> 100 µM,1,> 338 µM,> 338 µM,> 338 µM,338 µM,> 338 µM,–,–,–,–,–,–
Cc1cn(C[C@H](CF)OCP(=O)(O)O)c(=O)[nH]c1=O,54.8 µM,> 100 µM,> 100 µM,> 2,1,> 100 µM,> 100 µM,> 100 µM,1,> 338 µM,> 338 µM,> 338 µM,> 338 µM,> 338 µM,–,–,–,–,–,–
Nc1nc(O)c2ncn(C[C@@H](CF)OCP(=O)(O)O)c2n1,4.81 µM,3.79 µM,> 100 µM,> 21,> 26,0.59 µM,42.7 µM,> 100 µM,>169,127 µM,57 µM,15.5 µM,12.5 µM,> 311 µM,0.28 µM,1.14 µM,36.4 µM,130,32,65.4 µM
Nc1ccn(C[C@H](CF)OCP(=O)(O)O)c(=O)n1,54.1 µM,> 100 µM,> 100 µM,> 2,1,> 100 µM,> 100 µM,> 100 µM,1,> 356 µM,> 356 µM,> 356 µM,> 356 µM,> 356 µM,–,–,–,–,–,–
CCCCCOC(=O)C[C@H](NP(=O)(CO[C@@H](CF)Cn1cnc2c(N)ncnc21)Oc1ccccc1)C(=O)OCCCCC (stereo partly drawn),0.14 µM,0.11 µM,37.6 µM,269,342,1.06 µM,16.9 µM,33 µM,31,> 31.4 µM,> 31.4 µM,3.81 µM,8.24 µM,157 µM,0.026 µM,0.33 µM,36.1 µM,>1388,109,7.47 µM
CCCCCOC(=O)C[C@H](NP(=O)(CO[C@H](CF)Cn1ccc(N)nc1=O)Oc1ccccc1)C(=O)OCCCCC (stereo partly drawn),> 69 µM,> 69 µM,69 µM,< 1,< 1,41.9 µM,> 100 µM,46.3 µM,1,0.76 µM,2.02 µM,3.15 µM,1.32 µM,163 µM,–,–,–,–,–,74.7 µM
CCCCCOC(=O)C[C@H](NP(=O)(CO[C@@H](CF)Cn1ccc(N)nc1=O)Oc1ccccc1)C(=O)OCCCCC (stereo partly drawn),> 54.2 µM,> 54.2 µM,54.2 µM,< 1,< 1,28 µM,91.5 µM,33.5 µM,1,> 32.6 µM,> 32.6 µM,> 32.6 µM,> 32.6 µM,32.6 µM,–,–,–,–,–,–
Nc1ccn(C[C@@H](CF)OCP(=O)(O)O)c(=O)n1,41.9 µM,68.5 µM,> 100 µM,> 2,> 1,> 100 µM,> 100 µM,> 100 µM,1,143 µM,27.1 µM,71.1 µM,71.1 µM,> 356 µM,–,–,–,–,–,> 356 µM
CCCCCOC(=O)C[C@H](NP(=O)(CO[C@@H](CF)Cn1cc(C)c(=O)[nH]c1=O)Oc1ccccc1)C(=O)OCCCCC (stereo partly drawn),> 100 µM,> 100 µM,> 100 µM,1,1,47 µM,> 100 µM,34.2 µM,<1,> 31.9 µM,> 31.9 µM,31.9 µM,12.7 µM,31.9 µM,–,–,–,–,–,–
Nc1ncnc2c1ncn2C[C@H](CF)OCP(=O)(O)O,29.2 µM,30.7 µM,> 100 µM,> 3,> 3,11.2 µM,> 100 µM,> 100 µM,>9,> 328 µM,> 328 µM,172 µM,> 328 µM,> 328 µM,4.04 µM,11.9 µM,93.9 µM,23,8,–
Nc1nc(O)c2ncn(C[C@H](CF)OCP(=O)(O)O)c2n1,4.57 µM,6.65 µM,> 100 µM,> 22,> 15,0.49 µM,82.5 µM,> 100 µM,>204,139 µM,62.3 µM,62.3 µM,62.3 µM,> 311 µM,1.42 µM,6.41 µM,93.1 µM,66,14.5,–
Nc1nc2c(ncn2COCCO)c(=O)[nH]1 [ACYCLOVIR],–,–,–,–,–,–,–,–,–,–,–,3.02 µM,20.7 µM,> 444 µM,–,–,–,–,–,> 444 µM
O=c1[nH]c(=O)n([C@H]2C[C@H](O)[C@@H](CO)O2)cc1/C=C/Br [BRIVUDINE],–,–,–,–,–,–,–,–,–,–,–,0.055 µM,5.21 µM,> 300 µM,–,–,–,–,–,> 300 µM
Nc1ccn(C[C@@H](CO)OCP(=O)(O)O)c(=O)n1 [CIDOFOVIR],–,–,–,–,–,–,–,–,–,2.49 µM,3.74 µM,–,–,> 358 µM,–,–,–,–,–,> 358 µM
Nc1nc2c(ncn2COC(CO)CO)c(=O)[nH]1 [GANCICLOVIR],–,–,–,–,–,–,–,–,–,–,16.5 µM,–,–,> 391 µM,–,–,–,–,–,> 391 µM
CC(C)OC(=O)[C@H](C)N[P@](=O)(CO[C@H](C)Cn1cnc2c(N)ncnc21)Oc1ccccc1 [TENOFOVIR ALAFENAMIDE],–,–,–,–,–,–,–,–,–,–,–,–,–,–,0.001 µM,0.01 µM,1.32 µM,1320,132,–
